The structures appear in SMILES notation. Some results are limits rather than exact numbers.

As usually defined, the IC50 is the concentration needed to halve the response being measured.

A short description of data set [1]: Cytotoxicity against human CCRF-CEM cells after 72 hrs by MTS assay. Format: functional, cell-based. In outline:
(§1)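 Cells seeded at 25000–35000 cells/mL, compounds from DMSO dosed at time zero as four-fold dilutions. Exposure 72 h at 37 °C, 5% CO2, with MTS added for 1–4 h and OD read at 490 nm. Survival expressed as % of mean control OD, with IC50 from dose-response curves. Run as technical duplicates in at least three biological replicates.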
For orientation: Tetrazolium dyes change colour on reduction, which living cells bring about.

Data set [2] can be described thus: Therapeutic index, ratio of IC50 for human MRC5 cells to IC50 for human CCRF-CEM cells. Type of data set: cell-based. The following applies: MRC5 cells versus CCRF-CEM cells, read-out: Ratio IC50.
Data set [3] is described as follows: Cytotoxicity against human U2OS cells after 72 hrs by MTS assay. Type of data set: functional, cell-based. In outline: as §1
Data set [4] in a line: Cytotoxicity against human A549 cells after 72 hrs by MTS assay. Type of data set: functional, cell-based. The settings on record: A549, 72 h. In outline:
as §1

The nature of data set [5]: Cytotoxicity against human HCT116 cells after 72 hrs by MTS assay. Type of data set: functional, cell-based. The following applies: HCT-116, 72 h. In outline:
as §1

The nature of data set [6]: Cytotoxicity against p53 deficient human HCT116 cells after 72 hrs by MTS assay. Format: functional, cell-based. The following applies: HCT-116, 72 h. The method, boiled down:
as §1

The nature of data set [7]: Cytotoxicity against human CEM/DNR cells after 72 hrs by MTS assay. Type of data set: functional, cell-based. The method, boiled down: as §1
The nature of data set [8]: Cytotoxicity against human K562-TAX cells after 72 hrs by MTS assay. Type of data set: functional, cell-based. In outline:
as §1

Data set [9] can be described thus: Cytotoxicity against human K562 cells after 72 hrs by MTS assay. Type of data set: functional, cell-based. The following applies: K562, 72 h. In outline:
as §1

Data set [10] can be described thus: Therapeutic index, ratio of IC50 for human BJ cells to IC50 for human CCRF-CEM cells. Format: cell-based. The following applies: BJ cells versus CCRF-CEM cells, read-out: Ratio IC50.
The nature of data set [11]: Cytotoxicity against human MRC5 cells after 72 hrs by MTS assay. Type of data set: toxicity, cell-based. The method, boiled down:
as §1

The nature of data set [12]: Cytotoxicity against human BJ cells after 72 hrs by MTS assay. Format: toxicity, cell-based. The method, boiled down:
as §1

In the case of `CC1(C)CC[C@]23CC[C@]4(C)[C@H](CC[C@@H]5[C@@]6(C)CC([N+](=O)[O-])([N+](=O)[O-])C(=O)C(C)(C)[C@@H]6CC[C@]54C)[C@H]2[C@H]1OC3`, the IC50 in data set [1] is > 50 µM.
With `COC(=O)CCC(=O)N[C@H]1C[C@]2(C)[C@H]3CC[C@@H]4[C@H]5[C@H]6OC[C@@]5(CCC6(C)C)CC[C@@]4(C)[C@]3(C)CC[C@H]2C(C)(C)[C@H]1O`, the IC50 in [1] was > 50 µM.
For the compound `CC(C)[C@@H]1CC[C@]2(C(=O)O)CC[C@]3(C)[C@H](CC[C@@H]4[C@@]5(C)CC(N=[N+]=[N-])C(=O)C(C)(C)[C@@H]5CC[C@]43C)[C@@H]12` (some centres not stated), the selectivity ratio in [2] and in data set [10] was > 2.9 throughout. For the same compound, the IC50 is 48.9 µM in data set [3]; 25.7 µM in data set [4]; > 50 µM in data set [5]; > 50 µM in data set [6]; 16 µM in [7]; 10.6 µM in data set [8]. For the same compound, the half-maximal inhibitory concentration (IC50) was 17 to 17.5 µM in data set [1] and 14.2 µM in data set [9]. Besides, the half-maximal inhibitory concentration (IC50) at 72 h in [11] and in [12] was > 50 µM each time.
For the compound `CC1(C)CC[C@]23CC[C@]4(C)[C@H](CC[C@@H]5[C@@]6(C)CC[C@H](O)C(C)(C)[C@@H]6CC[C@]54C)[C@H]2[C@H]1OC3` [ALLOBETULIN], in data set [1], the IC50 was > 50 µM.
As for `COC(=O)CCC(=O)N[C@@H]1C[C@]2(C)[C@H]3CC[C@@H]4[C@H]5[C@H]6OC[C@@]5(CCC6(C)C)CC[C@@]4(C)[C@]3(C)CC[C@H]2C(C)(C)[C@H]1O`, the half-maximal inhibitory concentration (IC50) in data set [1] was > 50 µM.
Consider `CC(=O)NC1=C[C@]2(C)[C@H]3CC[C@@H]4[C@H]5[C@H]6OC[C@@]5(CCC6(C)C)CC[C@@]4(C)[C@]3(C)CC[C@H]2C(C)(C)C1=O`, for which the selectivity ratio in [2] and in data set [10] was > 1.7 in each case. The IC50 was > 50 µM in data set [3]; > 50 µM in data set [4]; > 50 µM in data set [5]; > 50 µM in data set [6]; 35.3 µM in data set [7]; 30.5 µM in data set [8]. Further, the results for the IC50 in data set [1] and in data set [9] were 29.9 to 30 µM and 37.9 µM, respectively. The half-maximal inhibitory concentration (IC50) at 72 h in data set [11] and in data set [12] was > 50 µM each time.
For the compound `C=C(C)[C@@H]1CC[C@]2(CO)CC[C@]3(C)[C@H](CC[C@@H]4[C@@]5(C)CC[C@H](O)C(C)(C)[C@@H]5CC[C@]43C)[C@@H]12` [BETULIN], the IC50 in data set [1] is > 50 µM.
For the compound `CC(C)[C@@H]1CC[C@]2(C(=O)O)CC[C@]3(C)[C@H](CC[C@@H]4[C@@]5(C)C=C(N)C(=O)C(C)(C)[C@@H]5CC[C@]43C)[C@@H]12`, the selectivity ratio in data set [2] and in data set [10] was > 1.9 each time. Moreover, the 50% inhibitory concentration (IC50) was > 50 µM in data set [3]; > 50 µM in data set [4]; > 50 µM in data set [5]; > 50 µM in data set [6]; 33.9 µM in data set [7]; 20.1 µM in [8]. For the same compound, the 50% inhibitory concentration (IC50) in data set [1] is 26.6 to 27 µM; in [9], > 50 µM. Moreover, the half-inhibitory concentration (IC50) at 72 h in data set [11] and in data set [12] was > 50 µM each time.
As to `CC(C)[C@@H]1CC[C@]2(C(=O)O)CC[C@]3(C)[C@H](CC[C@@H]4[C@@]5(C)CC([N+](=O)[O-])([N+](=O)[O-])C(=O)C(C)(C)[C@@H]5CC[C@]43C)[C@@H]12`, the selectivity ratio in [2] and in data set [10] was > 1.7 in each case. The concentration for half-maximal inhibition (IC50) in data set [3] is > 50 µM; in data set [4], > 50 µM; in data set [5], > 50 µM; in [6], > 50 µM; in data set [7], 46.6 µM; in data set [8], 29.9 µM. For the same compound, the half-maximal inhibitory concentration (IC50) was 28.6 to 29 µM in [1] and > 50 µM in data set [9]. Moreover, the half-maximal inhibitory concentration (IC50) at 72 h in data set [11] and in data set [12] was > 50 µM throughout.
Take `CC(C)[C@@H]1CC[C@]2(C(=O)O)CC[C@]3(C)[C@H](CC[C@@H]4[C@@]5(C)C=C(NC6=C[C@]7(C)[C@H]8CC[C@@H]9[C@H]%10[C@H](C(C)C)CC[C@]%10(C(=O)O)CC[C@@]9(C)[C@]8(C)CC[C@H]7C(C)(C)C6=O)C(=O)C(C)(C)[C@@H]5CC[C@]43C)[C@@H]12`: the selectivity ratio in data set [2] and in [10] was > 1.9 throughout. In addition, the half-inhibitory concentration (IC50) in [3] was > 50 µM; in data set [4] it was > 50 µM; in [5], > 50 µM; in data set [6], > 50 µM; in data set [7], 33.9 µM; in data set [8], 20.1 µM. Further, the values for the half-maximal inhibitory concentration (IC50) in data set [1] and in [9] were 26.6 to 27 µM and > 50 µM, respectively. For the same compound, the IC50 at 72 h in data set [11] and in [12] was > 50 µM throughout.
As for `CC(=O)N[C@@H]1C[C@]2(C)[C@H]3CC[C@@H]4[C@H]5[C@H]6OC[C@@]5(CCC6(C)C)CC[C@@]4(C)[C@]3(C)CC[C@H]2C(C)(C)[C@H]1OC(C)=O`, in data set [1], the IC50 is > 50 µM.
On the same count and under the same terms, as for `CC1(C)CC[C@]23CC[C@]4(C)[C@H](CC[C@@H]5[C@@]6(C)C[C@@H](N=[N+]=[N-])[C@H](O)C(C)(C)[C@@H]6CC[C@]54C)[C@H]2[C@H]1OC3`, the figure is > 50 µM; as for `CC1(C)CC[C@]23CC[C@]4(C)[C@H](CC[C@@H]5[C@@]6(C)C[C@H](N=[N+]=[N-])[C@H](O)C(C)(C)[C@@H]6CC[C@]54C)[C@H]2[C@H]1OC3`, > 50 µM.
In the case of `CC1(C)CC[C@]23CC[C@]4(C)[C@H](CC[C@@H]5[C@@]6(C)C=C(NC7=C[C@]8(C)[C@H]9CC[C@@H]%10[C@@H]%11[C@H]%12OC[C@@]%11(CCC%12(C)C)CC[C@@]%10(C)[C@]9(C)CC[C@H]8C(C)(C)C7=O)C(=O)C(C)(C)[C@@H]6CC[C@]54C)[C@H]2[C@H]1OC3`, the half-maximal inhibitory concentration (IC50) in data set [1] is > 50 µM.
Consider `CC1(C)CC[C@]23CC[C@]4(C)[C@H](CC[C@@H]5[C@@]6(C)C[C@H](NC(=O)CCC(=O)O)[C@H](O)C(C)(C)[C@@H]6CC[C@]54C)[C@H]2[C@H]1OC3`, for which the concentration for half-maximal inhibition (IC50) in [1] is > 50 µM.
Turning to `CC1(C)CC[C@]23CC[C@]4(C)[C@H](CC[C@@H]5[C@@]6(C)CC([N+](=O)[O-])=C(O)C(C)(C)[C@@H]6CC[C@]54C)[C@H]2[C@H]1OC3`, the IC50 in data set [1] was > 50 µM.
`CC(C)[C@@H]1CC[C@]2(C(=O)O)CC[C@]3(C)[C@H](CC[C@@H]4[C@@]5(C)CC(Br)C(=O)C(C)(C)[C@@H]5CC[C@]43C)[C@@H]12` (some centres not stated): the 50% inhibitory concentration (IC50) in data set [1] was 2 µM.
In the case of `CC1(C)CC[C@]23CC[C@]4(C)[C@H](CC[C@@H]5[C@@]6(C)CC(Br)C(=O)C(C)(C)[C@@H]6CC[C@]54C)[C@H]2[C@H]1OC3` (some centres not stated), the IC50 in [1] was > 50 µM.
`C=C(C)[C@@H]1CC[C@]2(C(=O)O)CC[C@]3(C)[C@H](CC[C@@H]4[C@@]5(C)CCC(=O)C(C)(C)[C@@H]5CC[C@]43C)[C@@H]12` [BETUNOLIC ACID] registered a half-inhibitory concentration (IC50) in data set [1] of 14 µM.
For the compound `CC1(C)CC[C@]23CC[C@]4(C)[C@H](CC[C@@H]5[C@@]6(C)C[C@@H](NC(=O)CCC(=O)O)[C@H](O)C(C)(C)[C@@H]6CC[C@]54C)[C@H]2[C@H]1OC3`, the IC50 in data set [1] was > 50 µM.
In the case of `CC1(C)CC[C@]23CC[C@]4(C)[C@H](CC[C@@H]5[C@@]6(C)CCC(=O)C(C)(C)[C@@H]6CC[C@]54C)[C@H]2[C@H]1OC3`, the IC50 in [1] was > 50 µM.
Regarding `CC1(C)CC[C@]23CC[C@]4(C)[C@H](CC[C@@H]5[C@@]6(C)C=C(N)C(=O)C(C)(C)[C@@H]6CC[C@]54C)[C@H]2[C@H]1OC3`, the IC50 in [1] was > 50 µM.
The same measure, in the same setting: the figure for `CC(=O)N[C@H]1C[C@]2(C)[C@H]3CC[C@@H]4[C@H]5[C@H]6OC[C@@]5(CCC6(C)C)CC[C@@]4(C)[C@]3(C)CC[C@H]2C(C)(C)[C@H]1OC(C)=O` is > 50 µM; for `CC(C)[C@@H]1CC[C@]2(C(=O)O)CC[C@]3(C)[C@H](CC[C@@H]4[C@@]5(C)CCC(=O)C(C)(C)[C@@H]5CC[C@]43C)[C@@H]12` [DIHYDROBETULONIC ACID] it is 4 µM.
For the compound `CC1(C)CC[C@]23CC[C@]4(C)[C@H](CC[C@@H]5[C@@]6(C)CC7=C(OCCS7)C(C)(C)[C@@H]6CC[C@]54C)[C@H]2[C@H]1OC3`, the IC50 in [1] was > 50 µM.
The same measure, in the same setting: as for `CC1(C)CC[C@]23CC[C@]4(C)[C@H](CC[C@@H]5[C@@]6(C)CC(N=[N+]=[N-])C(=O)C(C)(C)[C@@H]6CC[C@]54C)[C@H]2[C@H]1OC3` (some centres not stated), the figure is > 50 µM; as for `CC(C)[C@@H]1CC[C@]2(C(=O)O)CC[C@]3(C)[C@H](CC[C@@H]4[C@@]5(C)C=C(O)C(=O)C(C)(C)[C@@H]5CC[C@]43C)[C@@H]12`, 6 µM.

Values taken from ChEMBL document CHEMBL3856208, “Lupane and 18α-oleanane derivatives substituted in the position 2, their cytotoxicity and influence on cancer cells” (Eur J Med Chem, 2016).
